In ChEMBL document CHEMBL1933007, “Novel brain penetrant benzofuropiperidine 5-HT₆ receptor antagonists” (Bioorg Med Chem Lett, 2012):
Calls of active or inactive are those of the source. No cut-off for these calls is given here.

Tests used:
[1] = biological target: Voltage-gated inwardly rectifying potassium channel KCNH2 (Homo sapiens, UniProt Q12809); assay: Inhibition of human ERG by patch express assay
[2] = Dissociation constant, pKa of the compound; assay type: physicochemical
Method in brief: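 pKa is a calculated value, not a measured one.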

[3] = biological target: T1, 5-hydroxytryptamine receptor 6 (Homo sapiens, UniProt P50406); assay: Antagonist activity at human recombinant 5-HT6 receptor expressed human astrocytoma cells assessed as inhibition of 5-HT-induced cAMP accumulation after 10 mins preincubation by HTRF assay
[4] = biological target: T1, 5-hydroxytryptamine receptor 6; assay: Displacement of [3H]LSD from full length human 5HT6 receptor
Method in brief: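 Radioligand binding with [³H]LSD on membranes from cells expressing full-length human 5-HT6R.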

[5] = biological target: 5-hydroxytryptamine receptor 6 (Rattus norvegicus, UniProt P31388); assay: Displacement of [3H]LSD from full length rat 5HT6 receptor
Method in brief: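 Radioligand binding with [³H]LSD on membranes from cells expressing full-length rat 5-HT6R.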

Cytochrome P450 3A4 = Cytochrome P450 3A4 (Homo sapiens, UniProt P08684); assay: Inhibition of CYP3A4; assay type: ADME
L-type calcium channel = L-type calcium channel (Rattus norvegicus, UniProt P22002+P27732+Q02485); assay: Inhibition of rat L-type calcium channel at 10 uM
Cytochrome P450 1A2 = biological target: T2, Cytochrome P450 1A2 (Homo sapiens, UniProt P05177); assay: Inhibition of CYP1A2; assay type: ADME
T2 sequence (P05177 whole entry): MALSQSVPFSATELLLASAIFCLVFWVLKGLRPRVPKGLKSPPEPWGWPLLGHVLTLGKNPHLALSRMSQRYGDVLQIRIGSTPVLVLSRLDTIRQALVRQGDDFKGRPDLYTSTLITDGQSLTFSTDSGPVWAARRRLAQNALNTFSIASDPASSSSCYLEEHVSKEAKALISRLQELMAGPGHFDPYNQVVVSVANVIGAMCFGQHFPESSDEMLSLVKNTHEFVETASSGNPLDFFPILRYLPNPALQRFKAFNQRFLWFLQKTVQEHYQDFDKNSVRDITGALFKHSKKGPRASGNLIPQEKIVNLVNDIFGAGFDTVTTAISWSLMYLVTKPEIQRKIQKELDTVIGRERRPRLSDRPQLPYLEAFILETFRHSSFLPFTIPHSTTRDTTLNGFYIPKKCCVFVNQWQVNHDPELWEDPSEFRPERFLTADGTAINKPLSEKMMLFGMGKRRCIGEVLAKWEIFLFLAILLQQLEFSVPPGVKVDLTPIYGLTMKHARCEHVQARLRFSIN

[6] = biological target: T3, 5-hydroxytryptamine receptor 2B (Homo sapiens, UniProt P41595); assay: Antagonist activity at 5HT2B receptor; assay type: functional
[7] = Cmax in rat at 5 mg/kg, po; assay type: ADME, organism-based; set-up: dose 5 mg/kg, route oral; conditions: in vivo
Rattus norvegicus [8] = assay: AUC in rat at 5 mg/kg, po after 6 hrs; assay type: ADME, organism-based, Plasma; set-up: time < 6 hr, dose 5 mg/kg, route oral; conditions: in vivo
[9] = Plasma clearance in rat at 1 mg/kg, iv; assay type: ADME, organism-based; set-up: dose 1 mg/kg, route intravenous
Cytochrome P450 2D6 = Cytochrome P450 2D6 (Homo sapiens, UniProt P10635); assay: Inhibition of CYP2D6; assay type: ADME
[10] = Half life in dog liver microsomes; assay type: ADME, Canis lupus familiaris, Microsome
[11] = Oral bioavailability in rat at 5 mg/kg; assay type: ADME, organism-based; conditions: in vivo
Cytochrome P450 2C9 = Cytochrome P450 2C9 (Homo sapiens, UniProt P11712); assay: Inhibition of CYP2C9; assay type: ADME
[12] = Volume of distribution in rat at 1 mg/kg, iv; assay type: ADME, organism-based; set-up: dose 1 mg/kg, route intravenous; conditions: in vivo
[13] = Ratio of drug level in brain to plasma in rat at 5 mg/kg, ip; assay type: ADME, organism-based; set-up: dose 5 mg/kg, route intraperitoneal; conditions: read-out: BPR
Method in brief: (§1)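 Rats dosed intraperitoneally at 5 mg/kg. Brain concentration measured at 1 h and expressed as a brain-to-plasma ratio.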

Cytochrome P450 2C19 = Cytochrome P450 2C19 (Homo sapiens, UniProt P33261); assay: Inhibition of CYP2C19; assay type: ADME
Brain = assay: Drug uptake in rat brain at 5 mg/kg, ip after 1 hr; assay type: ADME, organism-based; set-up: dose 5 mg/kg, route intraperitoneal; conditions: in vivo; method in brief: as §1
[14] = Half life in rat at 1 mg/kg, iv; assay type: ADME, organism-based; set-up: dose 1 mg/kg, route intravenous; conditions: in vivo
[15] = Half life in human liver microsomes; assay type: ADME, Microsome
[16] = Half life in rat liver microsomes; assay type: ADME, Microsome
Rattus norvegicus [17] = assay: Increase of short-term memory in rat social recognition model at 0.1 to 3 mg/kg, ip; assay type: functional, organism-based
[18] = biological target: T3, 5-hydroxytryptamine receptor 2B; conditions: 10 uM
[19] = biological target: D(3) dopamine receptor (Homo sapiens) (UniProt P35462); conditions: 10 uM
[20] = biological target: T4, Alpha-2B adrenergic receptor (Homo sapiens) (UniProt P18089); conditions: 10 uM
T4 sequence (whole entry): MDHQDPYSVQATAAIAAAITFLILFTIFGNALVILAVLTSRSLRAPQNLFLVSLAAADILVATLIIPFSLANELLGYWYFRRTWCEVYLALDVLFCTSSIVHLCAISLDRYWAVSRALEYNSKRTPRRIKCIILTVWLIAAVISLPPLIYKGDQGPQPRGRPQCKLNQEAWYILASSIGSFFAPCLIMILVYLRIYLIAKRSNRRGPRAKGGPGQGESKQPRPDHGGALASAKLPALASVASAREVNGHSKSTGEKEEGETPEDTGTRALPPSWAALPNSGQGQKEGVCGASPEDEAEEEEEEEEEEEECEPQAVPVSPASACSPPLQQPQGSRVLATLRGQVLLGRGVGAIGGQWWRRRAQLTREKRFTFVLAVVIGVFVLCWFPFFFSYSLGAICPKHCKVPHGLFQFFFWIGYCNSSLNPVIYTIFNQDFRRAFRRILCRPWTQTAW

[21] = biological target: 5-hydroxytryptamine receptor 2A (Homo sapiens) (UniProt P28223); conditions: 10 uM
[22] = biological target: T5, Alpha-2A adrenergic receptor (Homo sapiens) (UniProt P08913); conditions: 10 uM
T5 sequence (whole entry): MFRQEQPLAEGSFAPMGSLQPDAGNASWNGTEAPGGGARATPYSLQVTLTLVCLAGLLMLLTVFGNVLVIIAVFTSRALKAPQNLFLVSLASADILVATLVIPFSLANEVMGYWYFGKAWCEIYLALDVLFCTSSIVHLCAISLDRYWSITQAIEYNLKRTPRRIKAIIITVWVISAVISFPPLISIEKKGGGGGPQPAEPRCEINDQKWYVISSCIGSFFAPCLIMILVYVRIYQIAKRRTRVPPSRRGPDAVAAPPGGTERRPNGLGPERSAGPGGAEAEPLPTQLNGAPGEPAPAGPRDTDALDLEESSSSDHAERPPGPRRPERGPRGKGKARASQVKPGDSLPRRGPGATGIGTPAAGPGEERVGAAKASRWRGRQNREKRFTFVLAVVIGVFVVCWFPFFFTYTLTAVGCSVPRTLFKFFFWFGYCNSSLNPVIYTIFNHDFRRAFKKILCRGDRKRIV

[23] = biological target: D(2) dopamine receptor (Homo sapiens) (UniProt P14416); conditions: 1 uM
D(2) dopamine receptor (Homo sapiens), sequence (P14416 whole entry): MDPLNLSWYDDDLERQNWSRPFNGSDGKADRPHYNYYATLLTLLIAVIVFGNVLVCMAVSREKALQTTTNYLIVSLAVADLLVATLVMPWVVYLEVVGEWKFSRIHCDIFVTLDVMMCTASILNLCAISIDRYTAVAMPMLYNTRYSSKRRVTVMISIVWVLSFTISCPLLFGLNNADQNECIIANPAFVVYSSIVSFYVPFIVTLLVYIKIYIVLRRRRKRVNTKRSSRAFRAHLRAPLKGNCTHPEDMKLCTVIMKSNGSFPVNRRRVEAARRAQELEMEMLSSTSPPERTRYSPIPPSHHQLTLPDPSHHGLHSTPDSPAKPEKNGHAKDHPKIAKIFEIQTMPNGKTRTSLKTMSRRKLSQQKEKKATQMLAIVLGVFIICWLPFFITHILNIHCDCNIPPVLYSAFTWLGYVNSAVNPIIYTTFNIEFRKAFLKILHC

Voltage-gated inwardly rectifying potassium channel KCNH2, sequence (Q12809 whole entry): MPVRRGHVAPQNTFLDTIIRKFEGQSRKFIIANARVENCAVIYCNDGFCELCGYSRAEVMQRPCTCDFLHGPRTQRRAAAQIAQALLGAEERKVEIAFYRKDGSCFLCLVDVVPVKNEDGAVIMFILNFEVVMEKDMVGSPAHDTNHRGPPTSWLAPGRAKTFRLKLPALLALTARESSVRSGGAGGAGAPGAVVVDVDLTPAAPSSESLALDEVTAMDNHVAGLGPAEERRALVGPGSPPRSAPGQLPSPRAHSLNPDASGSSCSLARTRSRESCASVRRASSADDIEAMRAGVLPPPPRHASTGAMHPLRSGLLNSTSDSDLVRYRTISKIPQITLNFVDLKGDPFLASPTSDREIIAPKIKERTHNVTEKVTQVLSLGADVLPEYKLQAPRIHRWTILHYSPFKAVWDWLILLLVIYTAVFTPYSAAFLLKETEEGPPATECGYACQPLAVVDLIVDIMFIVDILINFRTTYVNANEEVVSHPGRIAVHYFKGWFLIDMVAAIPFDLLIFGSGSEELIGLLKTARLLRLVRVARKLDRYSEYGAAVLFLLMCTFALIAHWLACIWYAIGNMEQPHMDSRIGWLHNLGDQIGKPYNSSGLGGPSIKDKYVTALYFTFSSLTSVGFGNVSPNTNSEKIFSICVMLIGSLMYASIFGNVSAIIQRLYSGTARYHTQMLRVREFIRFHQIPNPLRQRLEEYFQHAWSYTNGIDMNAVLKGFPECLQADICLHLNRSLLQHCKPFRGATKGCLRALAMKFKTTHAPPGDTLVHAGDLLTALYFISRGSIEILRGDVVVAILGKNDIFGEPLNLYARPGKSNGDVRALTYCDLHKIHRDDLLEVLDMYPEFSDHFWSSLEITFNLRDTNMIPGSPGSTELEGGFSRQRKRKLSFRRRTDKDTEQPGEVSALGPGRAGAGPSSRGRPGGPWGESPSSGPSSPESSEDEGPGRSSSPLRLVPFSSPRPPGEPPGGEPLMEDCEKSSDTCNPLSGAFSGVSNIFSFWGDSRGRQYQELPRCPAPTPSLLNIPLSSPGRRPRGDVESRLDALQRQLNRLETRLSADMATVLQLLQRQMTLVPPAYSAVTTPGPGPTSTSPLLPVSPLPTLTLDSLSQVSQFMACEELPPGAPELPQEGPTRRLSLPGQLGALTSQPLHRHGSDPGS
5-hydroxytryptamine receptor 6 (Rattus norvegicus, UniProt P31388), sequence (P31388 whole entry): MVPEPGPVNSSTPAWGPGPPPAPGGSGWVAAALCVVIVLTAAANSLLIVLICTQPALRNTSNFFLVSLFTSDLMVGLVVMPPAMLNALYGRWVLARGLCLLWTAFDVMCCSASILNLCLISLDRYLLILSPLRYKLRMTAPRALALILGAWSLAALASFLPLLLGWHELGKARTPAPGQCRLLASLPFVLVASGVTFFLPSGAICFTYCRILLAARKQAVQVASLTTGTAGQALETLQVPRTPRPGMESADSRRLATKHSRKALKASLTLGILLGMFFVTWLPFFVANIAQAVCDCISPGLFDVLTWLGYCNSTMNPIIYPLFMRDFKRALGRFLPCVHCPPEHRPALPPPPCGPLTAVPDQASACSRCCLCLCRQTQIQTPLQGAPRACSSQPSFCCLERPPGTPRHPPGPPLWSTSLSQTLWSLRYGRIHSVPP
T1 sequence (P50406 whole entry): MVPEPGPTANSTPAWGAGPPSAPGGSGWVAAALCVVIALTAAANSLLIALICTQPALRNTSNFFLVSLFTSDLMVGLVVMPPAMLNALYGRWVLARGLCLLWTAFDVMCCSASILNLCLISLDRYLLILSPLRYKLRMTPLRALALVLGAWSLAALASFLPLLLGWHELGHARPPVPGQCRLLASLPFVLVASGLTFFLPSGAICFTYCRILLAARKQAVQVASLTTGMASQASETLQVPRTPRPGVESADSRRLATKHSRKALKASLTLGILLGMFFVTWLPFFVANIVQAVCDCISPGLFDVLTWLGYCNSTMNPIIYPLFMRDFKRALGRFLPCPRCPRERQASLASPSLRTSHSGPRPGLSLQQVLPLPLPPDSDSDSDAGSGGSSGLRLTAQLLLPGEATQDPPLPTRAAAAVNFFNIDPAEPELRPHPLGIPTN
T3 sequence (P41595 whole entry): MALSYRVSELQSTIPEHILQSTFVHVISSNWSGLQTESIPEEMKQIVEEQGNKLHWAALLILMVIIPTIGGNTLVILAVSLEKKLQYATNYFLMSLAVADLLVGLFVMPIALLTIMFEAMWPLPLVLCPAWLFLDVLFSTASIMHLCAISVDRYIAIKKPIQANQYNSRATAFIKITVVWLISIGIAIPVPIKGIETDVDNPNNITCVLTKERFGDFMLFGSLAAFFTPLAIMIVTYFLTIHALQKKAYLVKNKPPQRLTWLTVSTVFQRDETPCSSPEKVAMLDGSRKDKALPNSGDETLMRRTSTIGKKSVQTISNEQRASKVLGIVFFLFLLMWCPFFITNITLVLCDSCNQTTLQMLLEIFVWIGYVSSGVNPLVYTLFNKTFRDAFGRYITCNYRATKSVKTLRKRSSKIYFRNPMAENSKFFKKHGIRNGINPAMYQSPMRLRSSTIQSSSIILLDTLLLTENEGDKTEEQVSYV
5-hydroxytryptamine receptor 2A (Homo sapiens), sequence (P28223 whole entry): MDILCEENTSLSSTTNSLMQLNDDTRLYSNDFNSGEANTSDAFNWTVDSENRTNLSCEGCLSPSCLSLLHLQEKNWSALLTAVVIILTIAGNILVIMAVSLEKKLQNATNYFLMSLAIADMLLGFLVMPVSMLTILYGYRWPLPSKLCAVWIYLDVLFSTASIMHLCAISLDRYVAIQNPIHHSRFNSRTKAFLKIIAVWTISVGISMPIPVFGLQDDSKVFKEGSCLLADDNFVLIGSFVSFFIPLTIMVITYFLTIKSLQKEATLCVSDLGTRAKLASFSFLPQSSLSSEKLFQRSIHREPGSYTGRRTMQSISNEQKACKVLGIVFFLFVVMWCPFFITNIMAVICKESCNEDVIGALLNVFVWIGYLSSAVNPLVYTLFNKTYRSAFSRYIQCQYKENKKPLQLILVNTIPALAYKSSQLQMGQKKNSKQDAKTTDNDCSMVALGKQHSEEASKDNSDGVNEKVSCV
Cytochrome P450 2D6, sequence (P10635 whole entry): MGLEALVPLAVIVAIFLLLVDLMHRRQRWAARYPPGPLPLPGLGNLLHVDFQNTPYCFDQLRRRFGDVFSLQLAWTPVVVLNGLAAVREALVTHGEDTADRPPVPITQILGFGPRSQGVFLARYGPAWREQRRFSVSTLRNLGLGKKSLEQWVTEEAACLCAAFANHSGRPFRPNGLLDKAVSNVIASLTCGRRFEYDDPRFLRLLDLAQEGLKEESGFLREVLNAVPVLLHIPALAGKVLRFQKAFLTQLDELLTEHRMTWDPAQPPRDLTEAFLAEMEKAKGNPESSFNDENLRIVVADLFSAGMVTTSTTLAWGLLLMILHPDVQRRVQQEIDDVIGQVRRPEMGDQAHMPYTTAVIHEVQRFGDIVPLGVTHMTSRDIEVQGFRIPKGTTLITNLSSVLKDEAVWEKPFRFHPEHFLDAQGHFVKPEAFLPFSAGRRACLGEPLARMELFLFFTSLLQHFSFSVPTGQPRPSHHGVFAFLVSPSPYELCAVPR
Cytochrome P450 2C9, sequence (P11712 whole entry): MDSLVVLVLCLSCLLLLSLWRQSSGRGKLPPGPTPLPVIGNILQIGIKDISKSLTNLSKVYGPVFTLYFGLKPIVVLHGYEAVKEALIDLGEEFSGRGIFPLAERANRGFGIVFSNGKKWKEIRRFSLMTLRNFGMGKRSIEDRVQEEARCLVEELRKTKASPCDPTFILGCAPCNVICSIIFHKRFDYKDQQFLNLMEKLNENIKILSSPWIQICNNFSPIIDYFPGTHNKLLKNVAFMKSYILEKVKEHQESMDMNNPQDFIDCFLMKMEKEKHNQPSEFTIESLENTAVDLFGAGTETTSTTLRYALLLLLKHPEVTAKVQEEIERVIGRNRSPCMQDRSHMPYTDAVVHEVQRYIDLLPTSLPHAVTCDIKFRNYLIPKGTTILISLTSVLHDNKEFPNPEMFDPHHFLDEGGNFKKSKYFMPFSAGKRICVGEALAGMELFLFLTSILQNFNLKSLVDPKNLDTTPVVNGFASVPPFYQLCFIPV
Cytochrome P450 2C19, sequence (P33261 whole entry): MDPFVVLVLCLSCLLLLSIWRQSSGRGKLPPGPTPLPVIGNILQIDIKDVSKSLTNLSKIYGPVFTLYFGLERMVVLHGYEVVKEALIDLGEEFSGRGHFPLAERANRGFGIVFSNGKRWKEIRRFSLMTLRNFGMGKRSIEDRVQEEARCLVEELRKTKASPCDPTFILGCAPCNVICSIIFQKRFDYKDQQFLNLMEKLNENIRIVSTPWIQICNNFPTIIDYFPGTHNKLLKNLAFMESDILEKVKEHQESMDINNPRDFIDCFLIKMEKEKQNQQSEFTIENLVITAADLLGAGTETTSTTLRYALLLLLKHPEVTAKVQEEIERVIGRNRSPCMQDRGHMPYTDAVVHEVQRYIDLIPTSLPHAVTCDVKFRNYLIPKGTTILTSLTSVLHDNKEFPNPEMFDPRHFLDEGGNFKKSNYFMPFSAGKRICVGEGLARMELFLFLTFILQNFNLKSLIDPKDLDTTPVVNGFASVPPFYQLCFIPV

Structure (SMILES): O=S(=O)(c1cccc(F)c1)c1ccc2c3c(oc2c1)C1(CCCOC1)NCC3 (stereo in doubt; 3)
- IC50 [1]: 9600 nM
- pKa [2]: 7.5

Structure (SMILES): COc1cccc(S(=O)(=O)c2ccc3c4c(oc3c2)CNCC4)c1
- IC50 [3]: 21 nM
- Ki [4]: 5.6 nM
- Ki [5]: 34 nM

Structure (SMILES): COc1cccc(S(=O)(=O)c2ccc3c4c(oc3c2)C(C)(C)NCC4)c1
- IC50 [3]: 68.6 nM
- Ki [4]: 17.5 nM

Structure (SMILES): O=S(=O)(c1ccc(F)cc1)c1ccc2c3c(oc2c1)CNCC3
- Ki [4]: 22 nM

Structure (SMILES): COCC1(C)NCCc2c1oc1cc(S(=O)(=O)c3cccc(F)c3)ccc21 (stereo unspecified)
- pKa [2]: 7.5
- Ki [4]: 18 nM
- Ki [5]: 113 nM

Structure (SMILES): O=S(=O)(c1cccc(F)c1)c1ccc2c3c(oc2c1)C1(CCCOC1)NCC3 (stereo in doubt; 2) [listing 1 of 2 here]
- IC50 (Cytochrome P450 3A4): > 30000 nM
- IC50 [1]: 12000 nM
- inhibition at 10 µM (L-type calcium channel): > 50%
- IC50 (Cytochrome P450 1A2): > 30000 nM
- IC50 [6]: 1500 nM
- Cmax [7]: 210 ng/mL
- AUC (Rattus norvegicus [8]): 974 ng·h/mL
- clearance [9]: 32 mL/min/kg
- IC50 (Cytochrome P450 2D6): > 30000 nM
- half-life [10]: > 40 min
- bioavailability [11]: 36%
- IC50 (Cytochrome P450 2C9): 1900 nM
- Vd [12]: 4 L/kg
- Ki [5]: 16.9 nM
- Kp [13]: 2
- IC50 (Cytochrome P450 2C19): > 30000 nM
- Drug uptake (Brain): 1660 nmol/g
- half-life [14]: 84 min
- half-life [15]: 30 min
- half-life [16]: 25 min

Structure (SMILES): CC1(C)NCCc2c1oc1cc(S(=O)(=O)c3ccccc3)ccc21
- IC50 [3]: 34 nM
- Ki [4]: 7.7 nM
- Ki [5]: 41 nM

Structure (SMILES): O=S(=O)(c1cccc(F)c1)c1ccc2c3c(oc2c1)C1(CCOC1)NCC3 (racemic)
- IC50 [3]: 32 nM
- pKa [2]: 7.5
- Ki [4]: 22.3 nM
- Ki [5]: 132 nM

Structure (SMILES): O=S(=O)(c1cccc(F)c1)c1ccc2c3c(oc2c1)C1(CCCOC1)NCC3 (racemic)
- IC50 [1]: 13600 nM
- Ki [5]: 38.3 nM

Structure (SMILES): O=S(=O)(c1cccc(F)c1)c1ccc2c3c(oc2c1)C1(CCOCC1)NCC3
- IC50 [1]: > 30000 nM
- IC50 [3]: 6.8 nM
- Cmax [7]: 84 ng/mL
- AUC (Rattus norvegicus [8]): 368 ng·h/mL
- clearance [9]: 17 mL/min/kg
- pKa [2]: 7.4
- Ki [4]: 2.1 nM
- half-life [10]: > 40 min
- bioavailability [11]: 6%
- Vd [12]: 1.4 L/kg
- Ki [5]: 14 nM
- Kp [13]: 3.3
- Drug uptake (Brain): 979 nmol/g
- half-life [14]: 54 min
- half-life [15]: 19 min
- half-life [16]: 25 min

Structure (SMILES): O=S(=O)(c1ccccc1)c1ccc2c3c(oc2c1)CNCC3
- IC50 [3]: 8.5 nM
- Ki [4]: 2.7 nM
- Ki [5]: 9.8 nM

Structure (SMILES): O=S(=O)(c1ccccc1)c1ccc2oc3c(c2c1)CCNC3
- Ki [4]: 46 nM
- Ki [5]: 156 nM

Structure (SMILES): O=S(=O)(c1cccc(F)c1)c1ccc2c3c(oc2c1)C1(CCCOC1)NCC3 (stereo in doubt; 2) [listing 2 of 2 here]
- Activity (Rattus norvegicus [17]): Active
- inhibition [18]: > 50%
- inhibition [19]: > 50%
- inhibition [20]: > 50%
- inhibition [21]: > 50%
- inhibition [22]: > 50%
- inhibition [23]: > 50%

Structure (SMILES): CC1(C(F)F)NCCc2c1oc1cc(S(=O)(=O)c3cccc(F)c3)ccc21 (stereo unspecified)
- pKa [2]: 6.2
- Ki [5]: 183 nM

Structure (SMILES): O=S(=O)(c1cccc(F)c1)c1ccc2c3c(oc2c1)CNCC3
- IC50 [3]: 3.6 nM
- Ki [4]: 1.6 nM
- half-life [10]: 10.3 min
- Ki [5]: 6.9 nM
- half-life [16]: < 5 min

Structure (SMILES): CC1(C(F)(F)F)NCCc2c1oc1cc(S(=O)(=O)c3cccc(F)c3)ccc21 (stereo unspecified)
- pKa [2]: 5.7
- Ki [4]: 139 nM

Structure (SMILES): CC1(C)NCCc2c1oc1cc(S(=O)(=O)c3cccc(F)c3)ccc21
- IC50 [3]: 11.7 nM
- Cmax [7]: 35 ng/mL
- AUC (Rattus norvegicus [8]): 149 ng·h/mL
- clearance [9]: 82 mL/min/kg
- Ki [4]: 2.9 nM
- half-life [10]: 32 min
- bioavailability [11]: 15%
- Vd [12]: 5.5 L/kg
- Ki [5]: 19 nM
- Kp [13]: 7.7
- Drug uptake (Brain): 1620 nmol/g
- half-life [14]: 54 min
- half-life [15]: > 40 min
- half-life [16]: 16 min
